Assay results taken from ChEMBL document CHEMBL4376878, “Potent Thiophene Antagonists of Human Complement C3a Receptor with Anti-Inflammatory Activity” (J Med Chem, 2020).
Active and inactive are the calls of the source. The calls are words filed in the database; no cut-off is given here.

Assays:
[1] = Stability of the compound in rat plasma at 1 mM measured after 4 hrs by LC-MS analysis; assay type: ADME, cell-free
In short: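 Compound added to rat plasma from 1 mM DMSO stock (stock concentration) and incubated at 37 °C. Samples taken at 0, 5, 15, 30, 60, 120 and 240 min, quenched in MeCN/H₂O 9:1, centrifuged and analyzed by LC-MS. Plasma activity checked with SLIGRL-NH₂.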

[2] = system: Rattus norvegicus; assay: Antiinflammatory activity in Wistar rat model of BR103-induced paw edema assessed as reduction in hind paw swelling at 10 to 30 mg/kg, po administered via gavage pretreated for 2 hrs followed by BR103 challenge and measured after 30 mins by digital caliper method

Cc1cc(C(c2ccc(Cl)cc2)c2ccc(Cl)cc2)sc1C(=O)N[C@@H](CCCNC(=N)N)C(=O)O
Stability [1]: Stable
Activity [2]: inactive
